Active and inactive are the calls of the source. The calls are words filed in the database; no cut-off is given here.
What was measured:
Rattus norvegicus [1] = assay: Effect of in vivo DOPA accumulation in reserpine-pretreated rats at limbic region, at 5 mg/kg dosage administered subcutaneously; format: functional, Limbic system; settings: route subcutaneous
Rattus norvegicus [2] = assay: In vivo locomotor activity (accumulated counts/30 min) in nonpretreated rats after subcutaneous administration of 3.2 uM/Kg; format: functional
Outline: (§1)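 Nonpretreated rats injected sc with test drug 5 min before session; motility by photocell recording, counts accumulated over 30 min. Expressed as percent of saline controls, means ± SEM, n = 3-5; Student's t test vs saline controls.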

Rattus norvegicus [3] = assay: In vivo locomotor activity (accumulated counts/30 min) in reserpine-pretreated rats, after subcutaneous administration of 3.2 uM/Kg; format: functional
Outline: (§2)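 Rats pretreated with reserpine 5 mg/kg sc 18 h earlier, then test drug sc immediately before session; photocell motility counts accumulated over 30 min, with gross behaviour observed through mirror. Mean ± SEM, n = 3-4; Student's t test vs saline controls; haloperidol pretreatment 0.5 mg/kg ip 30 min before used to test antagonism.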

Rattus norvegicus [4] = assay: In vivo locomotor activity (accumulated counts/30 min) in nonpretreated rats after subcutaneous administration of 0.32 uM/Kg; format: functional; outline: as §1
Rattus norvegicus [5] = assay: Effect of in vivo DOPA accumulation in reserpine-pretreated rats at striatum region, at 5 mg/kg dosage administered sc; format: functional; settings: route subcutaneous
Rattus norvegicus [6] = assay: Effect of in vivo DOPA accumulation in reserpine-pretreated rats at limbic region, at 5 mg/kg dosage administered subcutaneously; I = Inactive; format: functional, organism-based; parameters: dose 5 mg/kg; settings: Limbic system
Rattus norvegicus [7] = assay: Effect of in vivo DOPA accumulation in reserpine-pretreated rats at striatum region, at 5 mg/kg dosage administered sc; I = Inactive; format: functional, organism-based; parameters: dose 5 mg/kg
Rattus norvegicus [8] = assay: Effect on in vivo DOPA accumulation in nonpretreated rats at Limbic region, at 5 mg/kg dosage administered subcutaneously; I = Inactive; format: functional, organism-based; parameters: dose 5 mg/kg; settings: Limbic system
Outline: (§3)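 Nonpretreated rats given test drug sc 65 min and NSD 1015 (100 mg/kg ip) 30 min before death; saline controls. Limbic and striatal DOPA by HPLC with electrochemical detection.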

Rattus norvegicus [9] = assay: Effect on in vivo DOPA accumulation in nonpretreated rats at striatum region, at 5 mg/kg dosage administered subcutaneously; I = Inactive; format: functional, organism-based; parameters: dose 5 mg/kg; outline: as §3
Rattus norvegicus [10] = assay: In vivo locomotor activity (accumulated counts/30 min) in reserpine-pretreated rats, after subcutaneous administration of 0.32 uM/Kg; format: functional; outline: as §2
Rattus norvegicus [11] = assay: In vivo locomotor activity (accumulated counts/30 min) in reserpine-pretreated rats, after subcutaneous administration of 10 uM/Kg; format: functional; outline: as §2
Rattus norvegicus [12] = assay: Evaluated for in vivo locomotor activity in nonpretreated rats, measured as accumulated counts/30 min at a dose of 52 umol/kg administered sc; format: functional; outline: as §1
Rattus norvegicus [13] = assay: In vivo locomotor activity (accumulated counts/30 min) in reserpine-pretreated rats, after subcutaneous administration of 52 uM/Kg; format: functional; outline: as §2
Rattus norvegicus [14] = assay: Effect of in vivo DOPA accumulation in reserpine-pretreated rats at striatum region, at 5 mg/kg dosage administered subcutaneously; format: functional; settings: sc, route subcutaneous
Rattus norvegicus [15] = assay: In vivo locomotor activity (accumulated counts/30 min) in reserpine-pretreated rats, after subcutaneous administration of 0.31 umol/kg; format: functional; outline: as §2
Rattus norvegicus [16] = assay: In vivo locomotor activity (accumulated counts/30 min) in reserpine-pretreated rats, after subcutaneous administration of 39 uM/Kg; format: functional; outline: as §2
Rattus norvegicus [17] = assay: Effect of in vivo DOPA accumulation in nonpretreated rats at limbic region, at 5 mg/kg dosage administered subcutaneously; I = Inactive; format: functional, organism-based; parameters: dose 5 mg/kg; settings: Limbic system; outline: as §3
Rattus norvegicus [18] = assay: Effect on in vivo DOPA accumulation in nonpretreated rats at striatum region at 5 mg/kg dosage administered subcutaneously; I = Inactive; format: functional, organism-based; parameters: dose 5 mg/kg; outline: as §3
[19] = Rattus norvegicus, Limbic system, sc, read-out: ED50

CN1CCc2cccc3c2[C@H]1Cc1ccc(O)c(O)c1-3 [APOMORPHINE]
ED50 (Rattus norvegicus [1]; [19]): 0.041 µmol/kg | Locomotor activity (Rattus norvegicus [2]): 277 | Locomotor activity (Rattus norvegicus [3]): 366 | Locomotor activity (Rattus norvegicus [4]): 52 | ED50 (Rattus norvegicus [5]): 0.044 µmol/kg

CCCN(CCC)[C@@H]1Cc2cccc(O)c2C[C@@H]1C
ED50 (Rattus norvegicus [1]; [19]): 0.005 µmol/kg | ED50 (Rattus norvegicus [6]): inactive | ED50 (Rattus norvegicus [7]): inactive | ED50 (Rattus norvegicus [8]): inactive | ED50 (Rattus norvegicus [9]): inactive | Locomotor activity (Rattus norvegicus [10]): 110 | Locomotor activity (Rattus norvegicus [11]): 12 | Locomotor activity (Rattus norvegicus [12]): 70 | ED50 (Rattus norvegicus [5]): 0.005 µmol/kg

CCCN(CCC)[C@@H]1Cc2cccc(O)c2C[C@H]1C (stereo in doubt; (-)5)
ED50 (Rattus norvegicus [1]; dose 5 mg/kg): 3.5 µM/kg | Locomotor activity (Rattus norvegicus [13]): 53 | ED50 (Rattus norvegicus [5]): 3.1 µmol/kg

CCCN(CCC)[C@@H]1Cc2cccc(O)c2C[C@H]1C (stereo in doubt; (+)5) [listing 1 of 2 here]
ED50 (Rattus norvegicus [1]; dose 5 mg/kg): 25 µM/kg | ED50 (Rattus norvegicus [14]): 25 µmol/kg | Locomotor activity (Rattus norvegicus [12]): 84 | Locomotor activity (Rattus norvegicus [13]): 55

CCCN(CCC)[C@H]1CCc2c(O)cccc2C1
ED50 (Rattus norvegicus [1]; [19]): 0.004 µmol/kg | Locomotor activity (Rattus norvegicus [15]): 155 | ED50 (Rattus norvegicus [5]): 0.004 µmol/kg

CCCN(CCC)[C@@H]1CCc2c(O)cccc2C1
ED50 (Rattus norvegicus [1]; [19]): 0.41 µmol/kg | Locomotor activity (Rattus norvegicus [16]): 43 | ED50 (Rattus norvegicus [5]): 0.65 µmol/kg

CCCN(CCC)[C@@H]1Cc2cccc(O)c2C[C@H]1C (stereo in doubt; (+)5) [listing 2 of 2 here]
ED50 (Rattus norvegicus [17]): inactive | ED50 (Rattus norvegicus [18]): inactive

Source: ChEMBL document CHEMBL1123775, “C3-methylated 5-hydroxy-2-(dipropylamino)tetralins: conformational and steric parameters of importance for central dopamine receptor activation” (1987)
